In ChEMBL document CHEMBL1139365, “Inhibition of MDR1 activity in vitro by a novel class of diltiazem analogues: toward new candidates” (J Med Chem, 2009):
pEC50, pIC50: −log10 of the molar value. Calls of active or inactive are those of the source. The rule behind the calls is not given here.

Columns and labels:
A2780 [1] = assay: Antiproliferative activity against human A2780 cells after 3 days by MTT assay; assay type: functional, cell-based; conditions: for pIC50: Homo sapiens, A2780, 72 h
Method in brief: (§1)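 Cells plated 6–8 h in 96-well plates. Compound alone, in duplicate at ≥5 concentrations (3-fold serial dilutions, top 100 μM), with final DMSO […] after predilution in FCS. After 3 days, MTT 4 h at 37 °C, formazan dissolved in DMSO, A540. IC50 taken from single dose–response curves; 3–4 experiments. A2780/DX3 kept doxorubicin-free 2–3 days beforehand.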

[2] = Antiproliferative activity against human A2780/DX3 cells after 3 days by MTT assay; assay type: functional, cell-based; conditions: for pIC50: Homo sapiens, A2780/DX3, 72 h; method in brief: as §1
A2780 ADR [3] = assay: Reversal of P-gp 170-mediated multidrug resistance in human A2780/DX3 cells assessed as reduction in doxorubicin IC50 at IC5 pretreated for 6 hrs before doxorubicin administration measured after 3 days by MTT assay; assay type: cell-based; design: scale not given: the % may be the effect or the level left
Method in brief: (§2)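 A2780/DX3 cells went into medium holding the modulator at its MTT-derived 0% or 5% growth-inhibition concentration. Doxorubicin (30–0.048 μM serial dilutions, modulator kept constant) was added 6 h later. MTT (2 mg/mL) was added after 3 days for 4 h at 37 °C, formazan dissolved in DMSO, A540 read. IC50 came from dose–response curves, repeated 4–6 times. % reduction is versus doxorubicin alone in the same experiment. Kruskal–Wallis/Mann–Whitney tests.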

A2780 ADR [4] = assay: Reversal of P-gp 170-mediated multidrug resistance in human A2780/DX3 cells assessed as reduction in doxorubicin IC50 at IC0 pretreated for 6 hrs before doxorubicin administration measured after 3 days by MTT assay; assay type: cell-based; design: scale not given: the % may be the effect or the level left; method in brief: as §2
A2780 ADR [5] = assay: Reversal of P-gp 170-mediated multidrug resistance in human A2780/DX3 cells assessed as increase in intracellular doxorubicin accumulation at 5 times IC5 pretreated for 2 hrs before doxorubicin administration measured after 2 hrs by flow cytometry; assay type: cell-based
Method in brief: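 A2780/DX3 cells (kept in 0.1 μM doxorubicin, drug withdrawn 2–3 days before use) seeded in flasks, grown 24 h to 75–85% confluence. Modulator given at five times the 5%-growth-inhibition concentration for 2 h, then 10 μM doxorubicin for 2 h more. Cells trypsinized, fixed in 3.7% paraformaldehyde/2% sucrose in PBS. Flow cytometry, 488 nm excitation, 575 nm bandpass. Read-out is MFI, with % increase taken from the MFI ratio to doxorubicin alone.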

[6] = Down regulation of P-gp 170 expression in human A2780/DX3 cells after 72 hrs by flow cytometry; assay type: functional, cell-based
Method in brief: (§3)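 Cells exposed 72 h to compound at concentrations giving 5% or 0% growth inhibition. Then washed in PBS/2% FCS; 2.5 × 10^5 cells stained at 4 °C with anti-Pgp MM4.17 monoclonal, then FITC goat anti-mouse IgG, and analysed by flow cytometry.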

A2780 [7] = assay: Down regulation of P-gp 170 expression in human A2780 cells after 72 hrs by flow cytometry; assay type: functional, cell-based; method in brief: as §3
A2780 [8] = assay: Antiproliferative activity against human A2780 cells at 0.20 uM after 3 days by MTT assay; assay type: functional; conditions: A2780, 72 h
[9] = Antiproliferative activity against human A2780/DX3 cells at 15.6 uM after 3 days by MTT assay; assay type: functional; conditions: A2780/DX3, 72 h
A2780 [10] = assay: Antiproliferative activity against human A2780 cells at 13.1 uM after 3 days by MTT assay; assay type: functional; conditions: A2780, 72 h
[11] = Antiproliferative activity against human A2780/DX3 cells at 3.0 uM after 3 days by MTT assay; assay type: functional; conditions: A2780/DX3, 72 h
A2780 [12] = assay: Antiproliferative activity against human A2780 cells at 0.23 uM after 3 days by MTT assay; assay type: functional; conditions: A2780, 72 h
[13] = Antiproliferative activity against human A2780/DX3 cells at 1.88 uM after 3 days by MTT assay; assay type: functional; conditions: A2780/DX3, 72 h
A2780 [14] = assay: Antiproliferative activity against human A2780 cells at 2.1 uM after 3 days by MTT assay; assay type: functional; conditions: A2780, 72 h
[15] = Antiproliferative activity against human A2780/DX3 cells at 1.5 uM after 3 days by MTT assay; assay type: functional; conditions: A2780/DX3, 72 h
A2780 [16] = assay: Antiproliferative activity against human A2780 cells at 0.72 uM after 3 days by MTT assay; assay type: functional; conditions: A2780, 72 h
[17] = Antiproliferative activity against human A2780/DX3 cells at 4.5 uM after 3 days by MTT assay; assay type: functional; conditions: A2780/DX3, 72 h
A2780 [18] = assay: Antiproliferative activity against human A2780 cells at 1.5 uM after 3 days by MTT assay; assay type: functional; conditions: A2780, 72 h
[19] = Blockade of L-type calcium channel
[20] = Antiproliferative activity against human A2780/DX3 cells at 1.0 uM after 3 days by MTT assay; assay type: functional; conditions: A2780/DX3, 72 h
A2780 [21] = assay: Antiproliferative activity against human A2780 cells at 0.6 uM after 3 days by MTT assay; assay type: functional; conditions: A2780, 72 h
A2780 ADR [22] = assay: Reversal of P-gp 170-mediated multidrug resistance in human A2780/DX3 cells assessed as increase in intracellular doxorubicin accumulation at 5 times IC5 pretreated for 2 hrs before doxorubicin administration measured after 2 hrs by epifluorescent microscopic analysis; assay type: cell-based
Method in brief: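 A2780/DX3 cells on chamber slides at 75–85% confluence, pretreated 2 h with compound at five times the concentration giving 5% growth inhibition. Doxorubicin 10 μM then added for 2 h. Cells washed in cold PBS, fixed in 3.7% paraformaldehyde/2% sucrose, mounted and imaged by epifluorescence at 20X. Untreated and compound-only controls included.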

[23] = Antiproliferative activity against human A2780/DX3 cells at 1.2 uM after 3 days by MTT assay; assay type: functional; conditions: A2780/DX3, 72 h
A2780 [24] = assay: Antiproliferative activity against human A2780 cells at 10 uM after 3 days by MTT assay; assay type: functional; conditions: A2780, 72 h
[25] = Antiproliferative activity against human A2780/DX3 cells at 6.2 uM after 3 days by MTT assay; assay type: functional; conditions: A2780/DX3, 72 h
A2780 [26] = assay: Antiproliferative activity against human A2780 cells at 1.3 uM after 3 days by MTT assay; assay type: functional; conditions: A2780, 72 h
[27] = Antiproliferative activity against human A2780/DX3 cells at 2.2 uM after 3 days by MTT assay; assay type: functional; conditions: A2780/DX3, 72 h

SMILES | IC5 (A2780 [1]) | pIC50 (A2780 [1]) | IC5 [2] | pIC50 [2] | Activity (A2780 ADR [3]) | Activity (A2780 ADR [4]) | Activity (A2780 ADR [5]) | Activity [6] | Activity (A2780 [7]) | further results
CCCCCOC1(c2ccc(Br)cc2)SC=C(C)n2c1noc2=O (stereo not drawn) | 2.6 µM | 3.97 | 41.8 µM | < 4.00 | -43% | -31% | 52% | inactive | inactive | inhibition at 0.2 µM (A2780 [8]): 0%; inhibition at 15.6 µM [9]: 0%
COC1(c2ccc(Cl)cc2)SC=C(C)n2c1noc2=O (stereo not drawn) | 28.4 µM | 3.78 | 11.7 µM | 3.95 |  |  | < 48% |  |  | inhibition at 13.1 µM (A2780 [10]): 0%; inhibition at 3 µM [11]: 0%
CCCCCCCCCCCCCCCCCCOC1(c2ccc(Br)cc2)SC=C(C)n2c1noc2=O (stereo not drawn) | 0.9 µM | < 4.00 | 4.9 µM | < 4.00 | -22% | -21% | < 48% |  |  | inhibition at 0.23 µM (A2780 [12]): 0%; inhibition at 1.88 µM [13]: 0%
CC1=CSC(O)(c2ccc([N+](=O)[O-])cc2)c2noc(=O)n21 (stereo not drawn) | 7.7 µM | < 4.00 | 2.9 µM | < 4.00 | -10% | 26% | < 48% |  |  | inhibition at 2.1 µM (A2780 [14]): 0%; inhibition at 1.5 µM [15]: 0%
CCCCCCCCCCCCCCCOC1(c2ccc(Cl)cc2)SC=C(C)n2c1noc2=O (stereo not drawn) | 2.1 µM | < 4.00 | 14.6 µM | < 4.00 | -13% | -14% | < 48% |  |  | inhibition at 0.72 µM (A2780 [16]): 0%; inhibition at 4.5 µM [17]: 0%
CCOC1(c2ccc(Br)cc2)SC=C(C)n2c1noc2=O (stereo not drawn) | 3.3 µM | < 4.00 | 7.8 µM | < 4.00 | -8% | 6% | < 48% |  |  | inhibition at 1.5 µM (A2780 [18]): 0%; pEC50 [19]: 7.40; inhibition at 1 µM [20]: 0%
O=c1onc2n1C=CSC2(O)c1ccccc1 (stereo not drawn) | 4.4 µM | < 4.00 | 32.1 µM | < 4.00 | -18% | -36% | inactive | inactive | inactive | inhibition at 0.6 µM (A2780 [21]): 0%; Activity (A2780 ADR [22]): inactive; inhibition at 1.2 µM [23]: 0%
CC1=CSC(O)(c2ccccc2)c2noc(=O)n21 (stereo not drawn) | 100 µM | < 4.00 | 49.4 µM | < 4.00 | -2% | -16% | < 48% |  |  | inhibition at 10 µM (A2780 [24]): 0%; inhibition at 6.2 µM [25]: 0%
COc1ccc([C@@H]2Sc3ccccc3N(CCN(C)C)C(=O)[C@@H]2OC(C)=O)cc1 [DILTIAZEM] | 2.8 µM | 3.79 | 20.6 µM | < 4.00 | -84% | -72% | 699% | inactive | inactive | inhibition at 1.3 µM (A2780 [26]): 0%; pEC50 [19]: 6.10; inhibition at 2.2 µM [27]: 0%
